ChEMBL document CHEMBL1135972 (J Med Chem, 2002)
Values after ≈ are worked out from the molar mass of the structure shown.

Tests used:
[1] = Solubility at pH 7.4 was determined; format: physicochemical; settings: buffer
Summary of the method: (§1)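 About 2 mg solid shaken 18 h at 25 °C in the dark, then settled 30 min. pH rechecked (±0.2, readjusted, then 60 min re-equilibration). Centrifuged 1000g 15 min, 0.2 μm filtered, diluted 1:1 with MeCN. Assayed by RP18 HPLC, UV 295 nm, against a 3-point standard curve.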

[2] = Solubility at pH 6.0 was determined; format: physicochemical; settings: buffer; summary of the method: as §1
WIL2 [3] = experiment: Growth inhibitory activity against human lymphoblastoid W1L2 cell line in presence of 10 uM thymidine/50 uM hypoxanthine; format: functional, cell-based
Summary of the method: (§2)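 IC50 read by cell counting. For the folate-rescue arm, W1L2 medium carried 10 μM thymidine plus 50 μM hypoxanthine. Values are mean ± SD or individual results.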

[4] = Growth inhibitory activity against human lymphoblastoid W1L2:R865 cell line; format: functional, cell-based; summary of the method: as §2
WIL2 [5] = experiment: Growth inhibitory activity against human lymphoblastoid W1L2 cell line; format: functional, cell-based; summary of the method: as §2
Proteasome = experiment: Chymotryptic inhibitory activity against 26S proteasome; format: functional, subcellular
[6] = Solubility at pH 6.0; format: physicochemical; settings: buffer; summary of the method: as §1
[7] = Solubility at pH 7.4; format: physicochemical; settings: buffer; summary of the method: as §1

SMILES	solubility [1] [µM]	solubility [2] [µM]	IC50 (Proteasome) [nM]	solubility [6] [µM]	solubility [7] [µM]	IC50 (WIL2 [3]) [nM]	IC50 [4] [nM]	IC50 (WIL2 [5]) [nM]
C#CCN(Cc1cc2c(=O)n(C)c(CN3CCCC3)nc2cc1Cl)c1ccc(C(=O)NCc2cccnc2)cc1						0.76	24000	0.7
C#CCN(Cc1cc2c(=O)n(C)c(CN(CC)CC)nc2cc1Cl)c1ccc(C(=O)NCc2cccnc2)cc1						0.73	> 50000	0.71
C#CCN(Cc1cc2c(=O)n(C)c(CN3CCC[C@H]3C(=O)OC)nc2cc1Cl)c1ccc(C(=O)NCc2cccnc2)cc1						14	24000	18
C#CCN(Cc1cc2c(=O)n(CC(=O)OC)c(CN3CCCCC3)nc2cc1Cl)c1ccc(C(=O)NCc2cccnc2)cc1						9.6	23000	11
C#CCN(Cc1cc2c(=O)n(C)c(CN3CCCCC3)nc2cc1Cl)c1ccc(C(=O)NCc2cccnc2)cc1						0.78	14000	0.8
C#CCN(Cc1cc2c(=O)n(C)c(CN3CCN(C)CC3)nc2cc1Cl)c1ccc(C(=O)NCCCn2ccnc2)cc1	96 (≈ 57.7 µg/mL)	934 (≈ 561 µg/mL)				2.3	18000	2.1
C#CCN(Cc1cc2c(=O)n(CC(=O)N3CCCCC3)c(CN3CCCCC3)nc2cc1Cl)c1ccc(C(=O)NCc2cccnc2)cc1						7.4	> 50000	8.4

More lines, main results first:

solubility [1] [µM]	solubility [2] [µM]	IC50 (Proteasome) [nM]	solubility [6] [µM]	solubility [7] [µM]	SMILES	IC50 (WIL2 [3]) [nM]	IC50 [4] [nM]	IC50 (WIL2 [5]) [nM]
5 (≈ 3.23 µg/mL)	23 (≈ 14.9 µg/mL)				C#CCN(Cc1cc2c(=O)n(C)c(CN3CCN(c4ccccc4)CC3)nc2cc1Cl)c1ccc(C(=O)NCc2cccnc2)cc1	5.4	940	7.2
75 (≈ 46.1 µg/mL)	992 (≈ 609 µg/mL)				C#CCN(Cc1cc2c(=O)n(C)c(CN3CCN(CCO)CC3)nc2cc1Cl)c1ccc(C(=O)NCc2cccnc2)cc1	7.1	22000	7
146 (≈ 85.3 µg/mL)	636 (≈ 372 µg/mL)	3000			C#CCN(Cc1cc2c(=O)n(C)c(CN3CCN(C)CC3)nc2cc1Cl)c1ccc(C(=O)NCc2cccnc2)cc1	0.32	13000	0.49
			< 1	2.3 (≈ 1.19 µg/mL)	C#CCN(Cc1cc2c(O)nc(C)nc2cc1Br)c1ccc(C(=O)NCc2cccnc2)cc1	2.2	610	2.8
286 (≈ 171 µg/mL)	1760 (≈ 1060 µg/mL)				C#CCN(Cc1cc2c(=O)n(C)c(CN3CCN(CC)CC3)nc2cc1Cl)c1ccc(C(=O)NCc2cccnc2)cc1	0.78	22000	0.78
2 (≈ 1.14 µg/mL)	3 (≈ 1.71 µg/mL)				C#CCN(Cc1cc2c(=O)n(C)c(CN3CCOCC3)nc2cc1Cl)c1ccc(C(=O)NCc2cccnc2)cc1	2	19000	2
0.5 (≈ 0.293 µg/mL)	2 (≈ 1.17 µg/mL)				C#CCN(Cc1cc2c(=O)n(C)c(CN3CCC(O)CC3)nc2cc1Cl)c1ccc(C(=O)NCc2cccnc2)cc1	0.7	18000	0.72
2 (≈ 1.34 µg/mL)	2 (≈ 1.34 µg/mL)				C#CCN(Cc1cc2c(=O)n(CC(=O)N(CC)CC)c(CN3CCCCC3)nc2cc1Cl)c1ccc(C(=O)NCc2cccnc2)cc1	8.4	19000	9.4
6 (≈ 3.52 µg/mL)	80 (≈ 47 µg/mL)				C#CCN(Cc1cc2c(=O)n(C)c(CN3CCCCC3)nc2cc1Cl)c1ccc(C(=O)NCCCn2cncn2)cc1	800	20000	840
